Screening data as filed in PubChem BioAssay.
Hits are enriched below; roughly 29% of the tested compounds scored in any of these assays.
CYP2C19 inh: blockers of cytochrome P450 2C19 activity – biochemical, luminescence, ADME assay, primary screen; 96,000 tested, 21% active; P33261; inhibition, % at 5 µM; AID 778, 2007; CYP2C19 Supersomes, luciferin-H EGE luminescence, 30 min;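 active = CYP2C19 inhibition above a set limit at 5 µM in the primary screen, cut at about 50% in these data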
CYP2C19 activ: human CYP2C19 activators, primary screen, biochemical, luminescence | activation factor at 5 µM | AID 1025, 2008 | recombinant CYP2C19, luciferin-H EGE luminescence; hits give high values; 0 = fully inhibited enzyme, 1 = untreated enzyme | 96,000 tested, under 10 active;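 active = activation factor of at least 2 at 5 µM in the primary screen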
CYP2C9 inhib: blockers of cytochrome P450 2C9 activity – biochemical, luminescence, ADME assay, primary screen. P11712. CYP2C9 Supersomes, luciferin-H conversion. inhibition, % at 5 µM. 96,000 tested, 20% active. AID 777, 2007;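 active = blocking of liver enzyme CYP2C9 beyond about 50% at 5 µM, limit read from the data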
Target sequence (P11712 whole entry, looked up): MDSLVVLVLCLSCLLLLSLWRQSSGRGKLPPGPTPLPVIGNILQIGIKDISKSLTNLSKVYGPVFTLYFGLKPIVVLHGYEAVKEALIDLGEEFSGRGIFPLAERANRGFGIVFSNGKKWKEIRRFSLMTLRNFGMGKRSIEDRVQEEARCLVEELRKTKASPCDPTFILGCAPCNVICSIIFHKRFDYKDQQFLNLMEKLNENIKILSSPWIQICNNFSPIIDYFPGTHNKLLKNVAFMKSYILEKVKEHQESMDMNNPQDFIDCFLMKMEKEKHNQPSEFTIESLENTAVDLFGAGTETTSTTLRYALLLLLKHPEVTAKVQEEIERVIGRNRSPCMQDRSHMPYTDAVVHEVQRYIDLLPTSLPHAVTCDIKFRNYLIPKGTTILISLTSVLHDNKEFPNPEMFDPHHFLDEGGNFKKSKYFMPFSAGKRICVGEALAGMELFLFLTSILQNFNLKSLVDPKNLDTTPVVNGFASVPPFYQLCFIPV
Ecoli tolC: growth inhibitors of E. coli tolC mutant, primary screen, strain BW25113 ΔtolC::kan, 384-well | OD615 | growth inhibition, % at 10 µM (by protocol) | 65,000 tested, 2.2% active;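 active = growth inhibition at or above a cutoff equal to the mean over every tested compound plus 3 SD, cut at about 60% in these data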;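 note: growth measured after 20 h incubation at 37 °C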
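System: E. coli ΔtolC::kan strain BW25113; Buffer or medium: LB broth supplemented with 50 µg/mL kanamycin; Compound: 10 µM final, single dose; Incubation: bacterial growth with compound for 20 h at 37 °C; Signal: A615 absorbance measurement; Evaluation: growth inhibition in percent.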
CYP2C9 activ: human CYP2C9 activators, primary screen, biochemical, luminescence | AID 1024, 2008 | 96,000 tested, 1.4% active | activation factor at 5 µM | recombinant CYP2C9, luciferin-H conversion; hits give high values; factor 1 = untreated enzyme, 0 = blocked;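 active = activation factor of 2 or more for CYP2C9 at a 5 µM dose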
E coli WT exp: growth inhibitors of wild-type E. coli, primary screen, strain BW25113, expanded library, OD600; OD600 absorbance; growth inhibition, % at 100 µM; 98,000 tested, 0.15% active;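 active = growth inhibition above about 50% at one test dose, limit read from the data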;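 note: growth measured after 20 h incubation at 37 °C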
Large screens that a line does not name were inactive.

Cn1c(Cn2c(=O)sc3ccccc32)nnc1SCC(=O)Nc1cccc(F)c1	none (no result: CYP2C19 inh, CYP2C19 activ, CYP2C9 inhib, CYP2C9 activ)
Oc1c(CN2CCCCC2)cc(COCc2ccccc2)c2cccnc12	Ecoli tolC 100
CCC(=O)N1CCCc2cc(S(=O)(=O)N3CCN(C4CCCCC4)CC3)ccc21	none
COC(=O)CSc1ncccc1-c1nc2ccccc2[nH]1	CYP2C19 inh 59.1
CC(C)NC(=O)Cn1c(SCC(=O)N2c3ccccc3CC2C)nc2ccccc21 (stereo not given)	CYP2C19 inh 61, CYP2C9 inhib 91
O=C(CCN1CCN(c2ccc(F)cc2)CC1)Nc1ccc(F)cc1	none
OC(CN(c1ccccc1)c1ccccc1)Cn1cnc2ccccc21 (stereo not given)	CYP2C19 inh 96, CYP2C9 inhib 98
O=C(NC1CCCCCCC1)c1ccc(CNc2c(N3CCOCC3)c(=O)c2=O)cc1	none
CCCCOC(=O)CN1C(=O)c2ccc(C(=O)OCCCC)cc2C1=O	CYP2C19 inh 88, CYP2C9 inhib 70
O=C1N/C(=N\N=C\c2ccccn2)SC1Cc1cccc(SC(F)F)c1 (stereo not given)	none (no result: Ecoli tolC)
Cc1csc(NC(=O)CSc2nnc(-c3ccoc3C)n2CCc2ccccc2)n1	CYP2C9 inhib 57
OC(CN1CCN(c2cccc(C(F)(F)F)c2)CC1)c1c[nH]c2ccccc12 (stereo not given)	none
COc1cc2cc(C(c3nnnn3C3CCCCC3)N(C)C3CCCCC3)c(=O)[nH]c2cc1OC (stereo not given)	CYP2C19 inh 62.4, CYP2C9 inhib 50.5, Ecoli tolC 74.5
COc1ccccc1C(=O)OCCN1CCOCC1	none (no result: Ecoli tolC)
O=C1C/C(=C/NCc2ccccc2)C(=O)N1	none
COc1ccc(C(CC(=O)O)NC(=O)c2ccccc2)cc1OC (stereo not given)	none
COC(=O)C(CC(=O)c1ccc(Br)cc1)n1ccnc1 (stereo not given)	CYP2C19 inh 95.5, CYP2C9 inhib 80.8, E coli WT exp 59.0
CCCc1cc(=O)[nH]c(/N=C(\N)Nc2ccccc2)n1	none
CCOC(=O)c1nnc(-c2ccccc2)o1	none
Cc1nc(CS(=O)c2ccc(Cl)cc2)cc(NCc2ccc(Cl)cc2Cl)n1 (stereo not given)	CYP2C19 inh 91.3, CYP2C9 inhib 96.3 (no result: Ecoli tolC)
CCOC(=O)N1CCN(C2=NC3(CCCCC3)C(C#N)C(=O)N2)CC1 (stereo not given)	none
CCOC(=O)Cn1c(=N)n(Cc2ccccc2F)c2ccccc21	none
COc1ccccc1C1C(C#N)=C(N)Oc2cc(C)n(CCCn3ccnc3)c(=O)c21 (stereo not given)	CYP2C19 inh 90.0, CYP2C9 inhib 100.0
c1ccc(-c2nc3nc4ccccc4nc3n2Cc2ccco2)cc1	CYP2C9 inhib 51
CC#CCNCc1ccccc1	none (no result: Ecoli tolC)
CC(=O)c1c(C)n(C)c2ccc(OC(=O)c3ccco3)cc12	none
Cn1c(CSc2nc3ccccc3s2)nc2ccccc21	CYP2C19 inh 98, CYP2C9 inhib 78, Ecoli tolC 72
Cc1cccc(-n2ncc3c(NCCc4ccc(S(N)(=O)=O)cc4)ncnc32)c1	CYP2C19 inh 92, CYP2C9 inhib 96
COc1cc2nc(CN(CCC(C)C)Cc3nc4cc(OC)c(OC)cc4c(=O)[nH]3)[nH]c(=O)c2cc1OC	CYP2C9 inhib 55.9 (no result: Ecoli tolC)
Cn1c(=O)[nH]c(=O)c2c1nc(N1CCC(Cc3ccccc3)CC1)n2Cc1ccccc1	none
CCC(Oc1ccccc1)C(=O)Nc1ccccc1OC (stereo not given)	none
COc1ccc(S(=O)(=O)N(CC(=O)Nc2cc(C)on2)Cc2ccccc2)cc1	CYP2C19 inh 80.7
Cc1ccc(S(=O)(=O)n2cnc3cc([N+](=O)[O-])ccc32)c(C)c1C	none (no result: Ecoli tolC)
CCOc1ncccc1C(=O)OCC(=O)c1cc(C)n(Cc2ccco2)c1C	CYP2C19 inh 80, CYP2C9 activ 2.3
CN(C)S(=O)(=O)Nc1ccc2c(c1)OCO2	CYP2C19 inh 76
Cc1nc2c(C(=O)NCc3ccc(F)cc3)c[nH]n2c(=O)c1Cl	CYP2C9 inhib 63
Cc1ccc(-c2cc(C(=O)NC3=NCCS3)c3cc(Br)ccc3n2)o1	CYP2C19 inh 52
CC(COc1cccc2ccccc12)CN1CCN(C)CC1 (stereo not given)	none
COC(=O)c1cc(Br)ccc1OC(=O)c1cccnc1	none
O=C(CN1C(=O)COc2ccccc21)N(Cc1ccc2c(c1)OCO2)CC1CCCO1 (stereo not given)	none
CCCc1ccc(-c2cc(C(=O)NN3CCOCC3)c3ccccc3n2)cc1	CYP2C9 inhib 86.6 (no result: Ecoli tolC)
CCCCOc1ccc(CSc2n[nH]c(C)n2)cc1	none
O=C(/C=C/c1ccc(Cl)cc1Cl)NCc1ccncc1	CYP2C19 inh 81, CYP2C9 inhib 76 (no result: Ecoli tolC)
COc1ccc(CCNC(=O)CSc2nnc(CNC(=O)c3ccco3)o2)cc1OC	none
CC1(C)Cc2c(C#N)c(N3CCN(C(=O)c4ccco4)CC3)nc(-c3ccco3)c2CS1	none (no result: CYP2C19 inh, CYP2C19 activ, CYP2C9 inhib, CYP2C9 activ)
CCOC(=O)Cc1csc(SCC(=O)Nc2sc3c(c2C(N)=O)CCC3)n1	CYP2C9 inhib 50
CC1CCCC(C)N1C(=O)CSc1nc(N)c(-c2ccccc2)c(=O)[nH]1 (stereo not given)	none (no result: Ecoli tolC)
O=C(NCCN1CCC(Cc2ccccc2)CC1)C1CCCN(S(=O)(=O)c2cnc[nH]2)C1 (stereo not given)	none
Cc1ccc(-c2nc(CSCC(=O)NCc3cccnc3)c(C)o2)cc1	none
CCOc1ccccc1NC(=O)c1ccc(F)c(S(=O)(=O)N2CCC3(CC2)OCCO3)c1	CYP2C19 inh 58, CYP2C9 inhib 58
Cc1ccc(C(C#N)c2ccc3c(C(F)(F)F)cc(C(F)(F)F)nc3n2)cc1 (stereo not given)	CYP2C9 inhib 84 (no result: Ecoli tolC)
CCOC(=O)c1c(-c2ccccc2)nnn1-c1nc(OCC)nc(N2CCCCC2)n1	CYP2C19 inh 88.2, CYP2C9 inhib 59.9, Ecoli tolC 75.4
CCOc1ccc(-n2nnc3c(=O)n(CC(=O)c4ccccc4)cnc32)cc1	none (no result: E coli WT exp)
CCN(CC)c1ccc(NS(=O)(=O)c2ccc3c(c2)oc(=O)n3C)c(C)c1	CYP2C19 inh 83.6, CYP2C9 inhib 52.9
O=C1NC2(CCCc3ccccc32)C(=O)N1CCOc1ccc(Br)cc1 (stereo not given)	none (no result: Ecoli tolC)
O=C(CN(Cc1cccs1)C(=O)CNC(=O)c1ccco1)NC1CCCCC1	CYP2C9 inhib 50.0
Cc1ccc(C)c(C(=O)CN2C3=NCCCN3c3ccccc32)c1	none (no result: Ecoli tolC)
Cc1ccccc1NC(=O)C(=O)NCc1ccccn1	CYP2C19 inh 89 (no result: Ecoli tolC)
CCN(CC)C(=O)c1sc(NC(=O)c2cc(-c3ccc(C)s3)nc3ccccc23)c(C(=O)OC)c1C	CYP2C9 inhib 51 (no result: Ecoli tolC)
Cc1ccc(S(=O)(=O)N2CCCC2C(=O)OCc2ccco2)cc1 (stereo not given)	none
Cc1ccc(C)n1NC(=O)c1ccccc1O	none (no result: Ecoli tolC)
Cc1c(C(=O)N2CCC(C)CC2)oc2ccc(S(=O)(=O)N3CCC4(CC3)OCCO4)cc12	none (no result: Ecoli tolC)
